# C-LANA FP = KSHV C-LANA DNA binding inhibition | 340,000 compounds, 0.078% hits | AID 504423 | inhibition, % at 9 µM | MBP-C-LANA/FAM-LBS DNA binding, fluorescence polarization;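 active means highest replicate inhibition at or above 60% at 9 µM, even if other replicates fall short; inactive means all replicates below 60% inhibition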;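 further: 0% = neutral control wells and 100% = 4 µM acridine orange control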
# Keap1-Nrf2 PPI = inhibitors of human Keap1-Nrf2 protein-protein interaction; Q14145; inhibition, % at 9.4 µM; AID 504523; 340,000 compounds, 0.15% hits; Keap1 Kelch-Nrf2 peptide fluorescence polarization, 1536-well; in the data active means inhibition above about 12%; inconclusive means no clear call, values can overlap the other calls; inactive means below about 7.3%;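 further: human Keap1 Kelch domain with fluorescein labeled Nrf2 9mer peptide probe; 0% = neutral control wells and 100% = peptide positive control; higher means more block of Keap1 binding to Nrf2 peptide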
# Target sequence (Q14145 whole entry, looked up, the tested form may be a part): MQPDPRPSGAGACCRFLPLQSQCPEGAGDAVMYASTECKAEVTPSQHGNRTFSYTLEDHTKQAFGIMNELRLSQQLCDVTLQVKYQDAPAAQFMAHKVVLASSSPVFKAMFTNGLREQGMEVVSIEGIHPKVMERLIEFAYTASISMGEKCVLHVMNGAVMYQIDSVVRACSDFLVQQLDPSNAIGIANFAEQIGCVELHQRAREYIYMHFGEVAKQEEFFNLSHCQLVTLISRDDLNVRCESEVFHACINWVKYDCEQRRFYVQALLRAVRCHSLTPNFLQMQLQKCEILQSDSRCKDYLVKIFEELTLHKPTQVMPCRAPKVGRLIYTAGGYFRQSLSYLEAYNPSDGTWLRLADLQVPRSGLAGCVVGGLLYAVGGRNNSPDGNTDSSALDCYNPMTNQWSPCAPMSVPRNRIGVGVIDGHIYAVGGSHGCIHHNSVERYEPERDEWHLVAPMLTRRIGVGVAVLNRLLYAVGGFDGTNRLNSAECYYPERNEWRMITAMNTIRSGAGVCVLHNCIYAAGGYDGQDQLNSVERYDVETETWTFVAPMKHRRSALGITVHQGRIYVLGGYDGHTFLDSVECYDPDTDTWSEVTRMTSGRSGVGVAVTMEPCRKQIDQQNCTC
# MEX-5 binding = C. elegans MEX-5 TCR-2 RNA binding activity; MEX-5/FITC-TCR2 RNA binding, fluorescence polarization; active compounds read low; activity score (negative = inhibition of binding), % at 10 µM; 300,000 compounds, 0.38% hits;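 active means inhibition past about -25% in most replicates, and total fluorescence under double the plate's negative control median, limit read from the data; inconclusive means replicates evenly split on the limit, or fluorescence at least double controls; inactive means too little inhibition in most replicates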;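 further: 0% = DMSO and -100% = 5 µM competing unlabeled TCR2 RNA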
# T cell HTS = T cell immune modulators affecting CD8 T cell-vesicle binding. 2C CD8+ T cell-vesicle binding, flow cytometry; active compounds read low. response (vesicle binding), % at 7 µM. 330,000 compounds, 0.068% hits. AID 2052;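 active means response, share of CD8 T cells binding vesicles, and their 90th percentile fluorescence all below set limits, cut at about 80% in these data, passing the limit was not always enough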;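 further: values below 100% mean blocked vesicle binding to the CD8+ T cells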
#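 Incubation: binding step 1.5 h, 37 °C, antibody labelling 20 min, ice; system: murine 2C transgenic CD8+ T lymphocytes; technique: cytometric PE anti-B7-1 and Alexa647 anti-CD8 signals after 1% paraformaldehyde fixation; also added: QL9-charged Drosophila Ld/ICAM-1/B7-1 vesicles; control set: naked versus QL9-loaded vesicles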
# GRK2 aptamer HTS = human GRK2 inhibition via aptamer displacement. P25098. inhibition of aptamer binding, % at 10 µM. 330,000 compounds, 0.59% hits. AID 488847. bead flow cytometry, FAM-aptamer displacement from GRK2;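 active means inhibition of aptamer binding above 40%, roughly 3 SD of noise, on plates passing a quality check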;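 further: median bead fluorescence of bound FAM aptamer so fluorescent compounds give negative values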
# EBV gp42 inh = blocks Epstein-Barr virus glycoprotein 42 binding. Q1HVG2. Fluorescence polarization binding assay, mP read-out. inhibition, % (tested at 21.74 µM). 220,000 compounds, 0.42% hits. AID 1085; in the data active means inhibition above about 50%
# Active calls of the source: *; i = inactive; ? = inconclusive; · = no result given. Hits are enriched below; roughly 1.3% of the tested compounds scored in any of these assays.
SMILES,C-LANA FP,Keap1-Nrf2 PPI,MEX-5 binding,T cell HTS,GRK2 aptamer HTS,EBV gp42 inh
O=C1C(Cl)=C(Nc2ccccc2O)C(=O)N1c1ccccc1,0,1,-31*,143,0,-20
CN(CCC#N)C(=O)COC(=O)c1c2c(nc3ccccc13)/C(=C/c1ccco1)CC2,1,1,-24,673,8,95*
CN(C(=O)COC(=O)c1cccc(NS(=O)(=O)c2ccc(F)c(F)c2)c1)C1CCS(=O)(=O)C1 (stereo unspecified),1,0,0,19*,0,-5
COc1ccc(OC)c(CNS(=O)(=O)c2c(C)nc3scc(C)n3c2=O)c1,2,2,1,258,2,·
CC(C)CNC(=O)c1cccc(NC(=O)c2ccco2)c1,-2,1,-4,474,0,4
Cc1cccc(C(=O)N(C)c2nnc(-c3ccncc3)s2)c1,1,-4,1,254,1,·
COc1ccc(C(=O)Nc2ccccc2NC(=O)c2ccco2)c(OC)c1,-2,-2,0,407,0,-4
Cc1ccc(-c2nnc(Nc3ccc(CC(N)=O)cc3)c3ccccc23)cc1S(N)(=O)=O,-2,-2,-32*,199,0,·
CC(C(=O)N1CCOCC1)N1C(=O)c2ccccc2C1=O (stereo unspecified),0,-1,0,261,1,-23
Cc1nnc(NC(=O)CSc2nccn2Cc2ccccc2)s1,0,-3,1,564,86*,·
CC1CCN(C(=O)COC(=O)CCCN2C(=O)c3cccc4cccc(c34)C2=O)CC1,0,-2,0,0.0*,0,·
N#C/C(=C/c1ccc(-c2ccc(S(N)(=O)=O)cc2)o1)c1nc2ccccc2s1,10,-8,·,950,8,64*
COc1ccc(N2CC(C(=O)N[C@H](C(=O)NC3CCCCC3)C(C)C)CC2=O)cc1 (stereo partly specified),0,-1,1,322,0,·
CN(CC(=O)Nc1cccc(F)c1)C(=O)c1cccc(-n2cccc2)c1,1,-2,0,241,14,·
C=C(C)C(=O)Nc1cccc(C2=NOC3(C2)C[C@@H](C(N)=O)N(C(=O)c2ccc(OC)cc2)C3)c1 (stereo partly specified),46,0,3,634,95*,-5
O=C(C1=C[C@@H](C2CC2)C[C@@H](OCCCCO)O1)N1CCN(Cc2ccc3c(c2)OCO3)CC1,0,-6,3,·,·,0
CCCCN1C(=O)/C(=C2/Sc3ccc(OC)cc3N2CC)SC1=S,2,2,-26*,315,5,·
Cc1cc(C)c(C#N)c(SCC(=O)Nc2cccc(S(=O)(=O)N3CCCC3)c2)n1,-9,-4,·,·,·,·
COCc1nnc(NC(=O)CC(c2ccccc2)c2ccccc2)s1,2,-1,1,132,1,-18
O=C(NNC(=O)c1csc(-c2cccnc2)n1)c1ccccc1,-1,-5,-26*,857,0,-11
O=C(Nc1ccc(N2CCOCC2)c(Cl)c1)c1cc(F)c(F)cc1Cl,-3,-2,0,243,1,-2
COc1cc(C(=O)NC2CC3CCCC(C2)N3CC(=O)Nc2ccccc2)cc(OC)c1OC (stereo unspecified),1,0,1,269,0,-16
Cc1cc(=O)[nH]c(N/N=C/c2ccc(O)c(O)c2)n1,-2,-5,-42*,836,1,·
Oc1ccc(/C=N/N=C/c2ccc(O)c(O)c2)cc1O,77*,-7,-1,400,2,·
CN(C)c1nc(NCc2ccccc2)nc(SCC(=O)Nc2ccc(Cl)c(Cl)c2)n1,-1,-3,2,176,0,-30
SMILES,C-LANA FP,Keap1-Nrf2 PPI,MEX-5 binding,T cell HTS,GRK2 aptamer HTS,EBV gp42 inh
CN(C)S(=O)(=O)N1CCN(C(=O)N2CCOCC2)CC1,0,-3,-4,698,0,-23
Cc1nc(CNC(=O)C2CCC(=O)N(CCc3ccc(Cl)cc3)C2)sc1C (stereo unspecified),-1,0,-2,47*,1,·
COC(=O)C1=COC(C)C2CN3CCc4c([nH]c5cc(OC)c(OC)cc45)C3CC12 (stereo unspecified),33,-2,-35*,107,2,74*
COc1ccc2nc(N3C(=O)/C(=C/c4ccc(Cl)cc4)NC3=S)sc2c1,-2,-2,·,·,·,54*
CN(C)Cc1cc(O)c(CN(C)C)cc1O,10,5,-35*,505,7,-14
CN(C)S(=O)(=O)c1ccc(Cl)c(NC(=O)COC(=O)C2CCCO2)c1 (stereo unspecified),0,-2,0,380,0,-20
CN1C(=O)/C(=C/c2cn(CC(=O)N3CCCCC3)c3ccccc23)c2ccccc21,·,·,-27*,436,1,-12
O=C(c1coc(=O)c(Br)c1)N1CCC(C(O)(c2ccccc2)c2ccccc2)CC1,0,0,0,535,0,-3
COc1ccc(/C=C2\CCCc3c2nc2ccccc2c3C(=O)O)cc1OC,·,·,-73*,268,0,105*
CC(C)Cc1nn2c(N)c(/C=C3\C=Nc4ccccc43)c(=O)nc2s1,3,-2,-46*,131,0,-12
O=c1oc2cc(O)ccc2cc1-c1nc2c(s1)CCc1ccccc1-2,16,-2,·,768,19,127*
CCOC(=O)C1=C(C)NC(SCC(=O)Nc2nc(C)cs2)=C(C#N)C1c1cccs1 (stereo unspecified),·,·,4,211,51*,5
C=CCN1C(=O)/C(=C2/Sc3ccc(OC)cc3N2CC)SC1=S,4,1,-40*,442,0,·
N#Cc1ccccc1CSc1ncccc1C(=O)O,1,0,-2,299,0,·
Cc1ccc(OCC(=O)NCCC2=CCCCC2)cc1,3,3,·,240,0,-11
CCCn1c(N)c(N(CCOC)C(=O)CSCC(=O)Nc2ccc(OC)cc2)c(=O)[nH]c1=O,0,-2,-1,455,1,·
O=C(Nc1cccc(O)c1)C(=O)Nc1ccccn1,0,-4,-1,283,6,-15
CC(C)(C)c1ccc(C(=O)Nc2cccc3ncccc23)cc1,23,5,-74*,218,0,·
O=C(O)C1CC=CCC1C(=O)Nc1ccc(F)c(F)c1 (stereo unspecified),0,-2,-1,852,2,-15
CCC(C)NC(=O)CSc1nc2ccccc2c(=O)n1CCCC(=O)NCC1CCCO1 (stereo unspecified),0,-6,2,390,0,-11
CCC(C(=O)N1CCN(C(=O)c2ccco2)CC1)c1ccccc1 (stereo unspecified),-1,1,3,317,0,-2
Cc1ccc(CNC(=O)CCS(=O)(=O)c2ccc3c(c2)oc(=O)n3C)cc1,-1,-2,0,356,0,·
Cc1cccc(C(=O)Nc2cccc(C(=O)NC3CCCC3)c2)c1,1,2,2,178,1,·
COc1ncnc2c1NC1=C(S2)C(=NCCC(=O)O)CC(C)(C)C1,23,-1,-52*,240,3,140*

# Assay outcomes: PubChem BioAssay, several laboratories
